Experimental data from ChEMBL document CHEMBL4765302, “Design, synthesis and biological evaluation of novel histone deacetylase1/2 (HDAC1/2) and cyclin-dependent Kinase2 (CDK2) dual inhibitors against malignant cancer” (Eur J Med Chem, 2020).

Legend:
HCT-116 [1] = test: Antiproliferative activity against human HCT-116 cells assessed as reduction in cell growth at 2 uM incubated for 72 hrs by CCK-8 assay relative to control; type: functional
HCT-116 [2] = test: Antiproliferative activity against human HCT-116 cells assessed as reduction in cell growth at 8 uM incubated for 72 hrs by CCK-8 assay relative to control; type: functional
HepG2 [3] = test: Antiproliferative activity against human HepG2 cells assessed as reduction in cell growth at 2 uM incubated for 72 hrs by CCK-8 assay relative to control; type: functional
HepG2 [4] = test: Antiproliferative activity against human HepG2 cells assessed as reduction in cell growth at 8 uM incubated for 72 hrs by CCK-8 assay relative to control; type: functional
NCI-H460 [5] = test: Antiproliferative activity against human H460 cells assessed as reduction in cell growth at 2 uM incubated for 72 hrs by CCK-8 assay relative to control; type: functional
NCI-H460 [6] = test: Antiproliferative activity against human H460 cells assessed as reduction in cell growth at 8 uM incubated for 72 hrs by CCK-8 assay relative to control; type: functional
Histone deacetylase 1 = Histone deacetylase 1 (Homo sapiens, UniProt Q13547); test: Inhibition of recombinant human HDAC1 at 10 uM using SIRT1 as substrate incubated for 10 mins followed by substrate addition and measured after 30 mins by fluorescence based assay relative to control; settings: time 40.0 min
Histone deacetylase 1, sequence (Q13547 whole entry): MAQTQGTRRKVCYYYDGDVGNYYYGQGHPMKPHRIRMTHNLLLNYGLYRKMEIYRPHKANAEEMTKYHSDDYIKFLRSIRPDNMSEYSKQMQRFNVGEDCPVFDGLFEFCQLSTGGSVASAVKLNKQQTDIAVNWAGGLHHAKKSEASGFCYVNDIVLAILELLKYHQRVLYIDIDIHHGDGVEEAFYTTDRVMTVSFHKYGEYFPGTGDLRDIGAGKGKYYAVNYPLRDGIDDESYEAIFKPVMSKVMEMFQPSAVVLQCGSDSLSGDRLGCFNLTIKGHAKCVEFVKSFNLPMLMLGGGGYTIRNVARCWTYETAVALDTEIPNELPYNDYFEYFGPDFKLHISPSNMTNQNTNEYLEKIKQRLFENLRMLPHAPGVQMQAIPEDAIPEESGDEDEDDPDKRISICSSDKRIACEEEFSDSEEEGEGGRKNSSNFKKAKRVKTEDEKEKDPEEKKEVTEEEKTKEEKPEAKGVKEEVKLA
Method in brief: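 Enzyme inhibition of HDAC1 measured at a single concentration of 10 µM, tested alongside the cell-growth screen.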

NCI-H460 [7] = test: Antiproliferative activity against human NCI-H460 cells assessed as reduction in cell growth incubated for 72 hrs by CCK-8 assay; type: functional, cell-based; settings: NCI-H460, 72 h
Method in brief: (§1)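 IC50 by CCK-8 assay across five solid-tumour lines (HCT116, HepG2, H460, HeLa, A375). Run only for compounds chosen after the single-concentration screen, with CS055 and roscovitine as references.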

A-375 = test: Antiproliferative activity against human A-375 cells assessed as reduction in cell growth incubated for 72 hrs by CCK-8 assay; type: functional, cell-based; settings: A-375, 72 h; method in brief: as §1
HepG2 [8] = test: Antiproliferative activity against human HepG2 cells assessed as reduction in cell growth incubated for 72 hrs by CCK-8 assay; type: functional, cell-based; settings: HepG2, 72 h; method in brief: as §1
HCT-116 [9] = test: Antiproliferative activity against human HCT-116 cells assessed as reduction in cell growth incubated for 72 hrs by CCK-8 assay; type: functional, cell-based; settings: HCT-116, 72 h; method in brief: as §1
HeLa = test: Antiproliferative activity against human HeLa cells assessed as reduction in cell growth incubated for 72 hrs by CCK-8 assay; type: functional, cell-based; method in brief: as §1

Row | SMILES | inhibition (Histone deacetylase 1) [%] | IC50 (NCI-H460 [7]) [µM] | IC50 (A-375) [µM] | IC50 (HepG2 [8]) [µM] | IC50 (HCT-116 [9]) [µM] | IC50 (HeLa) [µM] | inhibition at 2 µM (HCT-116 [1]) [%] | inhibition at 8 µM (HCT-116 [2]) [%] | inhibition at 2 µM (HepG2 [3]) [%] | inhibition at 8 µM (HepG2 [4]) [%] | inhibition at 2 µM (NCI-H460 [5]) [%] | inhibition at 8 µM (NCI-H460 [6]) [%]
1 | CC(C)n1cnc2c(NCc3ccc(C(=O)Nc4ccccc4N)cc3)nc(Cl)nc21 | 89.7 | 3.41 | 2.17 | 3.32 | 0.8 | 2.13 | 73.2 | 76 | 63.8 | 74.4 | 54.1 | 80.5
2 | CCC(C)n1cnc2c(NCc3ccc(C(=O)Nc4ccccc4N)cc3)nc(Cl)nc21 (centres undefined) | 94.7 | 4.94 | 2.88 | 2.99 | 0.72 | 3.03 | 74.6 | 75.1 | 45 | 65 | 47.3 | 67.7
3 | Nc1ccccc1NC(=O)c1ccc(Cn2cnc3c(N4CCOCC4)nc(Cl)nc32)cc1 | 93.2 | 6.09 | 2.68 | 2.82 | 0.45 | 2.03 | 77.7 | 80.7 | 56.9 | 71.3 | 5.05 | 47
4 | CCCCn1cnc2c(NCc3ccc(C(=O)Nc4ccccc4N)cc3)nc(Cl)nc21 | 9.56 | – | – | – | – | – | 4.89 | 40.9 | 6.8 | 19.6 | 19.7 | 23.7
5 | Nc1ccccc1NC(=O)/C=C/c1ccc(Cn2cnc3c(N4CCOCC4)nc(Cl)nc32)cc1 | 25.7 | – | – | – | – | – | 17.8 | 55.4 | 19 | 40.9 | 1.24 | 37.9
6 | Nc1ccccc1NC(=O)c1ccc(Cn2cnc3c(Nc4ccccc4)nc(Cl)nc32)cc1 | 84 | 5.74 | 2.8 | 4.18 | 1.07 | 2.92 | 71.4 | 83.5 | 49.6 | 74.8 | 42.7 | 77.8
7 | CN1CCN(c2nc(Cl)nc3c2ncn3Cc2ccc(C(=O)Nc3ccccc3N)cc2)CC1 | 80.5 | 6.16 | 1.6 | 2.01 | 0.31 | 1.17 | 71.6 | 72.8 | 60.4 | 75 | 13.4 | 55
8 | Nc1ccccc1NC(=O)/C=C/c1ccc(Cn2cnc3c(NC4CCCCC4)nc(Cl)nc32)cc1 | 28.2 | – | – | – | – | – | 3.34 | 18.7 | 3.83 | 42.6 | 8.09 | 24.9

Second part, led by results:

Row | inhibition (Histone deacetylase 1) [%] | IC50 (NCI-H460 [7]) [µM] | IC50 (A-375) [µM] | IC50 (HepG2 [8]) [µM] | IC50 (HCT-116 [9]) [µM] | IC50 (HeLa) [µM] | SMILES | inhibition at 2 µM (HCT-116 [1]) [%] | inhibition at 8 µM (HCT-116 [2]) [%] | inhibition at 2 µM (HepG2 [3]) [%] | inhibition at 8 µM (HepG2 [4]) [%] | inhibition at 2 µM (NCI-H460 [5]) [%] | inhibition at 8 µM (NCI-H460 [6]) [%]
9 | 61.3 | 6.58 | 6.08 | 9.8 | 2.34 | 11.3 | Nc1ccccc1NC(=O)c1ccc(Cn2cnc3c(Nc4cccc(Cl)c4)nc(Cl)nc32)cc1 | 56.2 | 78.4 | 29.9 | 66.7 | 10.3 | 67
10 | 40.3 | – | – | – | – | – | Nc1ccccc1NC(=O)/C=C/c1ccc(Cn2cnc3c(Nc4cccc(OC(F)(F)F)c4)nc(Cl)nc32)cc1 | 2.8 | 5.23 | 16.2 | 37.6 | 2.1 | 66.7
11 | 41.8 | – | – | – | – | – | Cc1ccc(Nc2nc(Cl)nc3c2ncn3Cc2ccc(/C=C/C(=O)Nc3ccccc3N)cc2)cc1 | 0.27 | 15 | 33.6 | 43 | 31.3 | 51.3
12 | 23.6 | – | – | – | – | – | Nc1ccccc1NC(=O)/C=C/c1ccc(Cn2cnc3c(Nc4cccc(Cl)c4)nc(Cl)nc32)cc1 | 12.9 | 15.8 | 35.8 | 49.3 | 7.11 | 29.4
